Measured values: ChEMBL document CHEMBL3992541, “Combined treatment with zingerone and its novel derivative synergistically inhibits TGF-β1 induced epithelial-mesenchymal transition, migration and invasion of human hepatocellular carcinoma cells” (2017)
Activity calls are given as the source filed them. No cut-off for these calls is given here.

Legend:
SNU-182 [1] = assay: Inhibition of TGFbeta1-induced epithelial-mesenchymal transition in human SNU182 cells assessed as reduction in MMP2 mRNA expression at 40 uM preincubated for 2 hrs followed by TGFbeta1 addition measured after 48 hrs by qRT-PCR method; assay type: functional, cell-based
In short: (§1)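 SNU182 cells pretreated 2 h with single agents (12.5 or 40 µM) or the mixture (20 or 40 µM), then TGF-β 5 ng/ml for 48 h. MMP-2 and MMP-9 mRNA measured by RT-PCR with densitometry and by qRT-PCR, fold change by the 2^-ΔΔCt method. Mean±SD of triplicates.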

SNU-182 [2] = assay: Inhibition of TGFbeta1-induced epithelial-mesenchymal transition in human SNU182 cells assessed as reduction in downregulation of E-cadherin expression preincubated for 2 hrs followed by TGFbeta1 addition measured after 48 hrs in presence of (E)-1-(9-Ethyl-9H-carbazol-3-yl)-5-(4-hydroxy-3-methoxyphenyl)pent-1-en-3-one by Western blot method; assay type: functional, cell-based
In short: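 SNU182 cells pretreated 2 h with single agents (12.5 or 40 µM) or the mixture (20 and 40 µM), then stimulated with TGF-β1 5 ng/ml for 48 h. E-cadherin and Snail protein detected by Western blot, with GAPDH as loading control.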

SNU-182 [3] = assay: Inhibition of TGFbeta1-induced epithelial-mesenchymal transition in human SNU182 cells assessed as reduction in MMP9 activity measured after 48 hrs in presence of (E)-1-(9-Ethyl-9H-carbazol-3-yl)-5-(4-hydroxy-3-methoxyphenyl)pent-1-en-3-one by gelatin zymography assay; assay type: functional, cell-based
In short: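 Cells serum-starved overnight in 0.2% FBS medium, then left untreated or given TGF-β 5 ng/ml and/or the mixture for 48 h. MMP-2 and MMP-9 activity in conditioned medium determined by gelatin zymography.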

SNU-182 [4] = assay: Inhibition of TGFbeta1-induced epithelial-mesenchymal transition in human SNU182 cells assessed as reduction in upregulation of N-cadherin expression preincubated for 2 hrs followed by TGFbeta1 addition measured after 48 hrs in presence of zingerone by Western blot method; assay type: functional, cell-based
In short: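 Pretreatment of SNU182 cells with the mixture at 20 and 40 µM for 2 h in serum-free medium, followed by TGF-β1 5 ng/ml for 48 h. N-cadherin and Snail detected by Western blot against GAPDH.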

SNU-182 [5] = assay: Inhibition of TGFbeta1-induced epithelial-mesenchymal transition in human SNU182 cells assessed as reduction in MMP2 mRNA expression at 12.5 uM preincubated for 2 hrs followed by TGFbeta1 addition measured after 48 hrs by qRT-PCR method; assay type: functional, cell-based; in short: as §1
SNU-182 [6] = assay: Inhibition of TGFbeta1-induced epithelial-mesenchymal transition in human SNU182 cells assessed as reduction in MMP2 mRNA expression preincubated for 2 hrs followed by TGFbeta1 addition measured after 48 hrs in presence of zingerone by qRT-PCR method; assay type: functional, cell-based; in short: as §1
[7] = molecular target: Mothers against decapentaplegic homolog 2 (Homo sapiens) (UniProt Q15796); assay: Inhibition of TGFbeta1-induced SMAD2 phosphorylation in human SNU182 cells at 20 to 40 uM preincubated for 2 hrs followed by TGFbeta1 addition measured after 48 hrs in presence of zingerone by Western blot method; assay type: cell-based
In short: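 SNU182 cells given the mixture (20 and 40 µM) for 2 h, then TGF-β1 5 ng/ml for 48 h. Smad2/3 phosphorylation by Western blot, with total Smad2/3 as loading control.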

SNU-182 [8] = assay: Inhibition of TGFbeta1-induced epithelial-mesenchymal transition in human SNU182 cells assessed as reduction in mesenchymal phenotype preincubated for 2 hrs followed by TGFbeta1 addition measured after 48 hrs in presence of zingerone; assay type: functional, cell-based
In short: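 Cells preincubated 2 h in serum-free medium with the mixture (20 and 40 µM), then treated with TGF-β1 5 ng/ml for 48 h. Morphology (spindle-like, elongated shape, scattering) assessed by microscopy.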

SNU-182 [9] = assay: Growth inhibition of human SNU182 cells assessed as cell growth at 50 uM after 48 hrs by CCK8 assay relative to control; assay type: functional; settings: SNU-182, 48 h, read-out: Activity
SNU-182 [10] = assay: Growth inhibition of human SNU182 cells at <50 uM in presence of zingerone after 48 hrs by CCK8 assay; assay type: functional, cell-based
[11] = molecular target: Transcription factor Jun (Homo sapiens) (UniProt P05412); assay: Inhibition of TGFbeta1-induced AP-1 binding activity in human SNU182 cells at 20 to 40 uM measured after 48 hrs in presence of zingerone by luciferase reporter gene assay; assay type: cell-based
In short: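 SNU182 transfected with pGL4.44-AP-1-RE-Luc or empty pGL4.44, pretreated with the mixture (20 and 40 µM), then stimulated with TGF-β1 or DMSO. Luciferase reporter activity read. Mean±SD of triplicates.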

SNU-182 [12] = assay: Inhibition of TGFbeta1-induced migration in human SNU182 cells at 40 uM measured after 48 hrs in presence of zingerone by wound healing assay; assay type: functional, cell-based
In short: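 Wound healing: SNU182 monolayers at about 90% confluence scratched with a pipette tip and washed. Medium with TGF-β1, with or without 40 µM mixture, then added. Wound imaged at 0 and 48 h; relative motility from cell surface area. Mean±SD of triplicates.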

Sequence of Mothers against decapentaplegic homolog 2 (Homo sapiens) (Q15796 whole entry): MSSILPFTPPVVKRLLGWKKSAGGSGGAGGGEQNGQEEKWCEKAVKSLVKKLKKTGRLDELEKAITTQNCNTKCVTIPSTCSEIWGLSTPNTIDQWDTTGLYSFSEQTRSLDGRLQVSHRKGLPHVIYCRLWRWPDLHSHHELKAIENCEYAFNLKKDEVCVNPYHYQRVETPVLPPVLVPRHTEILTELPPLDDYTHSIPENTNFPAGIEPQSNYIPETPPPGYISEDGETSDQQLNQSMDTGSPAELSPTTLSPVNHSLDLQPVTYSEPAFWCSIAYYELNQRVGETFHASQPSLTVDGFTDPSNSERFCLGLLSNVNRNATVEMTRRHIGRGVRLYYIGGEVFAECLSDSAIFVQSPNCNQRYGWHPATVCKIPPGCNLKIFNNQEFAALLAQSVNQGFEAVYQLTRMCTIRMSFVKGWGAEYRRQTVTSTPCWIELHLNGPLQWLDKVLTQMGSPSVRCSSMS
Sequence of Transcription factor Jun (Homo sapiens) (P05412 whole entry): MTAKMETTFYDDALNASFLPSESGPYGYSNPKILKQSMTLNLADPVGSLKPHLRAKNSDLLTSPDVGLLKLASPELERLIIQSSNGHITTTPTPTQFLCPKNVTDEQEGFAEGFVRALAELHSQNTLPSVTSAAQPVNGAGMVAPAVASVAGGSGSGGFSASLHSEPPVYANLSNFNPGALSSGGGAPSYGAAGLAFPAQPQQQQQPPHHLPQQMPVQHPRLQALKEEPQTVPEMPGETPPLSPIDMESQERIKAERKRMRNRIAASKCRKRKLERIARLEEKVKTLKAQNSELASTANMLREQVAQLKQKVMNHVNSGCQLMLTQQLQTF

Structure (SMILES) | inhibition (SNU-182 [1]) | inhibition (SNU-182 [2]) | inhibition (SNU-182 [3]) | inhibition (SNU-182 [4]) | inhibition (SNU-182 [5]) | inhibition (SNU-182 [6]) | inhibition [7] | inhibition (SNU-182 [8]) | growth at 50 µM (SNU-182 [9]) [%] | growth inhibition (GI) (SNU-182 [10]) | inhibition [11] | inhibition (SNU-182 [12])
COc1cc(CCC(C)=O)ccc1O | inactive | Dose-dependent effect | Active | – | – | – | – | – | – | – | – | –
CCn1c2ccccc2c2cc(/C=C/C(=O)CCc3ccc(O)c(OC)c3)ccc21 | – | – | – | Dose-dependent effect | inactive | Dose-dependent effect | Active | Dose-dependent effect | 40 | inactive | Active | Active
